Assay results reported in ChEMBL document CHEMBL1124747, “Properties of the nucleic acid photoaffinity labeling agent 3-azidoamsacrine” (J Med Chem, 1990).

Assays:
[1] = Relative toxicity against mammalian L5178Y cells at dose 0.005 mg/mL in dark-1 condition (expt-I); type: functional, Mus musculus
In short: (§1)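 L5178Y mouse cells in suspension, 3 × 10^6 cells/mL, were exposed for 20 h at 37 °C in a shaker at 150 rpm under 5% CO2, without an activating enzyme. Light arms were irradiated for 6.5 min with a medium-pressure Hg lamp filtered to remove light below 340 nm; dark arms were not. Toxicity was taken as the Coulter-counted density of treated cells versus solvent control.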

[2] = Relative toxicity against mammalian L5178Y cells at dose 0.005 mg/mL in light-1 condition (expt-I); type: functional, Mus musculus; in short: as §1
[3] = Relative toxicity against mammalian L5178Y cells at dose 0.008 mg/mL in light-2 condition (expt-I); type: functional, Mus musculus; in short: as §1
[4] = Viability of L5178Y cells was evaluated at dose 0.005 mg/mL in dark-I condition (expt-I); type: functional, Mus musculus
In short: (§2)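 L5178Y cells were exposed for 20 h at 3 × 10^6 cells/mL. Light arms then received 6.5 min of Hg-lamp irradiation filtered to remove light below 340 nm. Cells were washed twice in Fischer's medium, grown a further 24 h and held at 3 × 10^5 cells/mL. For viability, 200 cells were plated in soft-agar cloning medium in triplicate dishes, and colonies were counted by an automated counter after 10 days.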

[5] = Viability of L5178Y cells was evaluated at dose 0.005 mg/mL in light-I condition (expt-I); type: functional, Mus musculus; in short: as §2
[6] = Viability of L5178Y cells was evaluated at dose 0.008 mg/mL in dark-II condition (expt-I); type: functional, Mus musculus; in short: as §2
[7] = Viability of L5178Y cells was evaluated at dose 0.008 mg/mL in light-II condition (expt-I); type: functional, Mus musculus; in short: as §2
[8] = Induction frequency for L5178Y cells was evaluated at dose 0.005 mg/mL in dark condition (expt-II); type: functional, Mus musculus
In short: (§3)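 L5178Y suspension cells (3 × 10^6/mL, 5% CO2, 37 °C, shaking) exposed 20 h without activating enzyme; light arm irradiated 6.5 min (Hg lamp, <340 nm filtered). Cells washed, grown 24 h more and kept at 3 × 10^5/mL. Viability from 200 cells in soft agar; TFT (0.1 mg/mL) resistant colonies from 10^6 cells in triplicate dishes, counted at 10 days.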

[9] = Induction frequency for L5178Y cells was evaluated at dose 0.005 mg/mL in light condition (expt-II); type: functional, Mus musculus; in short: as §3
[10] = Mean value of mutation induction for L5178Y cells was evaluated at dose 0.005 mg/mL in dark condition (expt-II); type: functional, Mus musculus
In short: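 L5178Y cells in suspension culture, gassed with 5% CO2 in air, shaken at 150 rpm, 37 °C. Cells at 3 × 10^6/mL were dosed for 20 h, unirradiated and without activating enzyme, then washed twice in Fop and grown 24 h more. TFT-resistant mutants came from 10^6 cells plated in three dishes of cloning medium with 0.1 mg/mL TFT, colonies counted at 10 days; frequency expressed ×10^6.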

[11] = Mean value of mutation induction for L5178Y cells was evaluated at dose 0.005 mg/mL in light condition (expt-II); type: functional, Mus musculus; in short: as §3
[12] = Mutation frequency for L5178Y cells was evaluated at dose 0.005 mg/mL in dark condition (expt-II); type: functional, Mus musculus; in short: as §3
[13] = Mutation frequency for L5178Y cells was evaluated at dose 0.005 mg/mL in light condition (expt-II); type: functional, Mus musculus; in short: as §3
[14] = Induction frequency for L5178Y cells was evaluated at dose 0.005 mg/mL in light-I condition (expt-I); type: functional, Mus musculus; in short: as §3
[15] = Induction frequency for L5178Y cells was evaluated at dose 0.008 mg/mL in dark-II condition (expt-I); type: functional, Mus musculus; in short: as §3
[16] = Mean value of mutation induction for L5178Y cells was evaluated at dose 0.005 mg/mL in dark-I condition (expt-I); type: functional, Mus musculus; in short: as §3
[17] = Mean value of mutation induction for L5178Y cells was evaluated at dose 0.005 mg/mL in light-I condition (expt-I); type: functional, Mus musculus; in short: as §3
[18] = Mean value of mutation induction for L5178Y cells was evaluated at dose 0.008 mg/mL in dark-II condition (expt-I); type: functional, Mus musculus; in short: as §3
[19] = Mean value of mutation induction for L5178Y cells was evaluated at dose 0.008 mg/mL in light-II condition (expt-I); type: functional, Mus musculus; in short: as §3
[20] = Ability to block cleavage of GCC/GGC site in NaeI enzyme with the light activated test compound/DNA ratio 1(no. of sites=4); += light activation
In short: (§4)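 pBR322 plasmid mixed with drug at 0.015, 0.12 or 0.48 mM (drug:DNA 1:8, 1:1 or 4:1), equilibrated on ice 30 min in the dark in 5 mM potassium phosphate pH 5.5, then irradiated 1 h with a medium-pressure Hg lamp (<340 nm filtered); dark set kept as control. Digested overnight with 10× excess enzyme plus DTT; fragments resolved on 1.2% agarose in TBE.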

[21] = Ability to block cleavage of GCC/GGC site in NaeI enzyme with the light activated test compound/DNA ratio 1:8(no. of sites=4); += light activation; in short: as §4
[22] = Ability to block cleavage of GCC/GGC site in NaeI enzyme with the light activated test compound/DNA ratio 4(no. of sites=4); += light activation; in short: as §4
[23] = Ability to block cleavage of […] site in NciI enzyme with the light activated test compound/DNA ratio 1(no. of sites=10); += light activation; in short: as §4
[24] = Ability to block cleavage of […] site in NciI enzyme with the light activated test compound/DNA ratio 1:8(no. of sites=10); += light activation; in short: as §4
[25] = Ability to block cleavage of […] site in NciI enzyme with the light activated test compound/DNA ratio 4(no. of sites=10); += light activation; in short: as §4
[26] = Ability to block cleavage of G/GNCC site in Restriction endonuclease Sau961 with the light activated test compound/DNA ratio 1(no. of sites=15); += light activation; in short: as §4
[27] = Ability to block cleavage of G/GNCC site in Restriction endonuclease Sau961 with the light activated test compound/DNA ratio 4(no. of sites=15); += light activation; in short: as §4
[28] = Ability to block cleavage of G/GNCC site in Restriction endonuclease Sau961 with the light activated test compound/DNA ratio 1:8(no. of sites=15); += light activation; in short: as §4
[29] = Half-life was evaluated in water in the presence of light; type: ADME
[30] = Relative toxicity against mammalian L5178Y cells at dose 0.008 mg/mL in dark-2 condition (expt-I); type: functional, Mus musculus; conditions: in the assay text read “0.008 µg/mL” for “0.008 mg/mL”; in short: as §1

- Blockage activity [20]: Light activation
- Blockage activity [21]: Light activation
- Blockage activity [22]: Light activation
- Blockage activity [23]: Light activation
- Blockage activity [24]: Light activation
- Blockage activity [25]: Light activation
- Blockage activity [26]: Light activation
- Blockage activity [27]: Light activation
- Blockage activity [28]: Light activation
- half-life [29]: 2.02 min
Compound: COc1cc(NS(C)(=O)=O)ccc1Nc1c2ccccc2nc2cc(N=[N+]=[N-])ccc12.Cl
- Relative toxicity [1]: 69
- Relative toxicity [2]: 69
- Relative toxicity [3]: 55
- Viability [4]: 66.7
- Viability [5]: 57
- Viability [6]: 22.3
- Viability [7]: 0
- Induced frequency [8]: 366
- Induced frequency [9]: 411
- Mean value [10]: 95
- Mean value [11]: 114.3
- Mutation frequency [12]: 504 10e6 F
- Mutation frequency [13]: 640 10e6 F
- Induced frequency [14]: 280
- Induced frequency [15]: 457
- Mean value [16]: 99.7
- Mean value [17]: 123.7
- Mean value [18]: 63
- Mean value [19]: 0
- Relative toxicity [30]: 55
